Measured values as given in ChEMBL document CHEMBL1212693, “Dorsomorphin inhibits BMP signals required for embryogenesis and iron metabolism” (Nat Chem Biol, 2008).
Calls of active or inactive are those of the source. No cut-off for these calls is given here.

What was measured:
[1] = system: Hep 3B2; assay: Inhibition of BMPR1-mediated hepcidin mRNA expression in IL6-stimulated human Hep3B cells at 10 uM treated 30 mins before IL6 challenge measured after 6 hrs by qRT-PCR analysis; type: cell-based
Summary of the method: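 Hep3B cells were incubated in α-MEM with 1% FCS for 6 h, with human IL-6 (100 ng ml−1) or without, together with compound or vehicle. After Trizol RNA extraction, hepcidin and Id1 mRNA were quantified by qRT-PCR. Values were normalised to 18S rRNA or β-actin mRNA, and measurements were in triplicate.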

[2] = system: Hep 3B2; assay: Inhibition of BMPR1-mediated Id1 mRNA expression in IL6-stimulated human Hep3B cells at 10 uM treated 30 mins before IL6 challenge measured after 6 hrs by qRT-PCR analysis; type: cell-based
Summary of the method: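 Hep3B cells were grown in α-MEM with 10% FBS, then incubated 6 h in α-MEM with 1% fetal calf serum, with or without dorsomorphin and human IL-6 (100 ng ml−1). RNA was Trizol-extracted. Id1 mRNA was measured by qRT-PCR, normalized to 18S rRNA or β-actin mRNA. Triplicate measurements, mean ± s.d.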

[3] = system: Danio rerio; assay: Inhibition of iron-dextran conjugate-induced Smad-5 phosphorylation in zebrafish at 23 ug/g, iv after 1 hr relative to control; type: functional
[4] = system: Mus musculus; assay: Increase in serum iron concentration in C57BL/6 mouse at 10 mg/kg, iv after 24 hrs; type: functional
[5] = species on record: Mus musculus; assay: Inhibition of BMPR1-mediated Smad-5 phosphorylation in BMP2-stimulated mouse PASMC at 4 uM treated 30 mins before BMP2 challenge measured after 30 mins by immunoblot analysis
Summary of the method: (§1)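 Wild-type mouse PASMCs were kept in RPMI with 0.5% FCS for 24 h. They were preincubated with compound or vehicle for 30 min, then stimulated for 30 min with recombinant BMP2, BMP4, BMP6 or BMP7 at 10 ng ml−1. Lysates in SDS buffer were immunoblotted with anti-phospho-SMAD1/5/8. Total SMAD1 and α-tubulin served as loading controls, and bands were quantified by phosphorimager.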

[6] = species on record: Mus musculus; assay: Inhibition of BMPR1-mediated Smad-5 phosphorylation in BMP6-stimulated mouse PASMC at 4 uM treated 30 mins before BMP6 challenge measured after 30 mins by immunoblot analysis; summary of the method: as §1
[7] = species on record: Mus musculus; assay: Inhibition of BMPR1-mediated Smad-8 phosphorylation in BMP7-stimulated mouse BMPR2 deficient PASMC at 4 uM treated 30 mins before BMP7measured after 30 mins by immunoblot analysis
[8] = species on record: Mus musculus; assay: Inhibition of ALK3-mediated Id1 promoter activity in BMPR2 deficient mouse PASMC at 10 uM by immunoblot analysis
Summary of the method: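 BMPR-II–deficient mouse PASMCs at 50% confluence co-transfected with Id1 promoter firefly luciferase (BRE-Luc, 0.3 µg), caALK2, caALK3 or caALK6 (0.6 µg), and pRL-TK Renilla (0.2 µg). Compound (4–10 µM) or vehicle added 1 h after transfection. Activity read as firefly/Renilla ratio by dual luciferase assay; n = 3, mean ± s.d.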

[9] = species on record: Danio rerio; assay: Inhibition of BMPR1-mediated osteoblast differentiation in zebrafish assessed as decrease in alkaline phosphatase level at 1 to 4 uM treated at 24 hrs post-fertilization measured on day 10 post-fertilization
[10] = system: HepG2; assay: Inhibition of BMPR1-mediated hepcidin mRNA expression in BMP2-stimulated human HepG2 cells at 10 uM treated 30 mins before BMP2 challenge measured after 16 hrs by qRT-PCR analysis; type: cell-based
[11] = species on record: Danio rerio; assay: Inhibition of BMPR1 in zebrafish assessed as penetrance of moderate embryonic axis dorsalization at 10 uM treated at 2 to 6 hrs post-fertilization measured at 48 hrs; parameters: scale not given: the % may be the effect or the level left
Summary of the method: (§2)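 Compound added at the stated times and concentrations. Gross morphology scored visually at up to 48 h.p.f. for dorsalization of the embryonic axis.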

[12] = species on record: Danio rerio; assay: Inhibition of BMPR1 in zebrafish assessed as severity of embryonic axis dorsalization at 10 uM treated at 2 to 6 hrs post-fertilization measured at 48 hrs; parameters: scale not given: the % may be the effect or the level left
[13] = species on record: Danio rerio; assay: Inhibition of BMPR1 in zebrafish assessed as penetrance of mild embryonic axis dorsalization at 10 uM treated at 2 to 8 hrs post-fertilization measured at 48 hrs; parameters: scale not given: the % may be the effect or the level left; summary of the method: as §2
[14] = species on record: Danio rerio; assay: Inhibition of BMPR1 in zebrafish assessed as penetrance of mild embryonic axis dorsalization at 10 uM treated at 6 to 8 hrs post-fertilization measured at 48 hrs; parameters: scale not given: the % may be the effect or the level left; summary of the method: as §2
[15] = species on record: Danio rerio; assay: Inhibition of BMPR1 in zebrafish assessed as penetrance of moderate embryonic axis dorsalization at 0.5 uM treated at 3 hrs post-fertilization measured at 48 hrs; parameters: scale not given: the % may be the effect or the level left; summary of the method: as §2
[16] = species on record: Danio rerio; assay: Inhibition of BMPR1 in zebrafish assessed as penetrance of normal embryonic axis dorsalization at 1 uM treated at 3 hrs post-fertilization measured at 48 hrs; parameters: scale not given: the % may be the effect or the level left
[17] = species on record: Danio rerio; assay: Inhibition of BMPR1 in zebrafish assessed as penetrance of mild embryonic axis dorsalization at 1 uM treated at 3 hrs post-fertilization measured at 48 hrs; parameters: scale not given: the % may be the effect or the level left; summary of the method: as §2
[18] = species on record: Danio rerio; assay: Inhibition of BMPR1 in zebrafish assessed as penetrance of normal embryonic axis dorsalization at 2 uM treated at 3 hrs post-fertilization measured at 48 hrs; parameters: scale not given: the % may be the effect or the level left
[19] = species on record: Danio rerio; assay: Inhibition of BMPR1 in zebrafish assessed as penetrance of mild embryonic axis dorsalization at 2 uM treated at 3 hrs post-fertilization measured at 48 hrs; parameters: scale not given: the % may be the effect or the level left; summary of the method: as §2
[20] = species on record: Danio rerio; assay: Inhibition of BMPR1 in zebrafish assessed as penetrance of moderate embryonic axis dorsalization at 2 uM treated at 3 hrs post-fertilization measured at 48 hrs; parameters: scale not given: the % may be the effect or the level left
[21] = species on record: Danio rerio; assay: Inhibition of BMPR1 in zebrafish assessed as severity of embryonic axis dorsalization at 2 uM treated at 3 hrs post-fertilization measured at 48 hrs; parameters: scale not given: the % may be the effect or the level left
[22] = species on record: Danio rerio; assay: Inhibition of BMPR1 in zebrafish assessed as penetrance of moderate embryonic axis dorsalization at 5 uM treated at 3 hrs post-fertilization measured at 48 hrs; parameters: scale not given: the % may be the effect or the level left
[23] = species on record: Danio rerio; assay: Inhibition of BMPR1 in zebrafish assessed as penetrance of normal embryonic axis dorsalization at 10 uM treated at 3 hrs post-fertilization measured at 48 hrs; parameters: scale not given: the % may be the effect or the level left
[24] = species on record: Danio rerio; assay: Inhibition of BMPR1 in zebrafish assessed as severity of embryonic axis dorsalization at 10 uM treated at 3 hrs post-fertilization measured at 48 hrs; parameters: scale not given: the % may be the effect or the level left
[25] = species on record: Danio rerio; assay: Inhibition of BMPR1 in zebrafish assessed as increase in egr2b expression at 10 uM treated at 12 hrs post-fertilization measured at 48 hrs
[26] = species on record: Danio rerio; assay: Inhibition of BMPR1 in zebrafish assessed as severity of embryonic axis dorsalization at 10 uM treated continuously from 4 hrs post-fertilization measured after 48 hrs; parameters: scale not given: the % may be the effect or the level left
[27] = species on record: Danio rerio; assay: Inhibition of BMPR1 in zebrafish assessed as penetrance of mild embryonic axis dorsalization at 10 uM treated continuously from 10 hrs post-fertilization measured at 48 hrs; parameters: scale not given: the % may be the effect or the level left; summary of the method: as §2
[28] = species on record: Danio rerio; assay: Inhibition of BMPR1 in zebrafish assessed as severity of embryonic axis dorsalization at 10 uM treated continuously from 10 hrs post-fertilization measured at 48 hrs; parameters: scale not given: the % may be the effect or the level left
[29] = species on record: Danio rerio; assay: Inhibition of BMPR1 in zebrafish assessed as penetrance of moderate embryonic axis dorsalization at 10 uM treated at 2 to 4 hrs post-fertilization measured at 48 hrs; parameters: scale not given: the % may be the effect or the level left; summary of the method: as §2

## c1cc(-c2cnn3cc(-c4ccc(OCCN5CCCCC5)cc4)cnc23)ccn1 [DORSOMORPHIN]
[1]
  inhibition: Active
[2]
  inhibition: Active
[3]
  fold change (FC): 3
[4]
  Activity: 60%
[5]
  inhibition: Active
[6]
  inhibition: Active
[7]
  inhibition: Active
[8]
  inhibition: Dose-dependent effect
[9]
  inhibition: Active
[10]
  inhibition: Active
[11]
  Activity: 44%
[12]
  Activity: 39%
[13]
  Activity: 0%
[14]
  Activity: 95%
[15]
  Activity: 0%
[16]
  Activity: 100%
[17]
  Activity: 0%
[18]
  Activity: 100%
[19]
  Activity: 0%
[20]
  Activity: 0%
[21]
  Activity: 0%
[22]
  Activity: 0%
[23]
  Activity: 0%
[24]
  Activity: 100%
[25]
  Activity: Active
[26]
  Activity: 0%
[27]
  Activity: 0%
[28]
  Activity: 0%
[29]
  Activity: 90%
